Each block holds one compound with its values, some of them ahead of it.
How the values were obtained:
ERRα = target: T1, ERRα (Homo sapiens, UniProt P11474); assay: ERRα functional assay: mammalian two-hybrid reporter gene assay; assay type: cell-based
T1 sequence (P11474 193-421 limits assumed): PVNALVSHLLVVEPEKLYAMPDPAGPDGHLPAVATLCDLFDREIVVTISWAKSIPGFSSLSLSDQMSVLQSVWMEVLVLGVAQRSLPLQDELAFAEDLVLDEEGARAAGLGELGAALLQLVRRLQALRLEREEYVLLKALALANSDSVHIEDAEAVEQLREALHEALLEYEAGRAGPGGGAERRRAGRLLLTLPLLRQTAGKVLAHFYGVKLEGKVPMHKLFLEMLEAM

ERRα LBD = target: T2, ERRα LBD (Homo sapiens, UniProt P11474); assay: TR-FRET co-activator assay; assay type: binding
T2 sequence (P11474 193-421 limits assumed): T1 sequence (P11474 193-421 limits assumed)

MCF-7 [1] = assay: Colony formation assay, MCF-7; assay type: cell-based, human; conditions: MCF-7, high-dose 1 μM
Procedure, shortened: (§1)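 1 × 10^3 cells/well plated in 6-well plates and cultured overnight. Medium then replaced with vehicle or test compound at 0.3 or 1 μM. Exposure is 7 days per legend and 2 weeks (until colonies visible) per methods. Colonies washed with PBS, fixed in 4% paraformaldehyde, stained 30 min with 0.1% crystal violet, imaged and counted. n = 3, mean ± SEM, unpaired t-test.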

[2] = Body weight and overt toxicity in xenograft mice; assay type: in vivo, BALB/c nude mice; conditions: 30 mg/kg every other day, intraperitoneally, vs control group
[3] = test system: MDA-MB-231 cells with ERRα knock-down; assay: Viability of MDA-MB-231 cells after ERRα knock-down; assay type: cell-based, human; conditions: siRNA (legend: shERRα vs shCtrl)
HCC-1937 = assay: CCK-8 cell viability assay, HCC-1937; assay type: cell-based, human; conditions: for suppression of cell proliferation: HCC-1937, 10 μM, CCK-8
Procedure, shortened: (§2)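 Log-phase cells seeded in 96-well plates and incubated overnight, then exposed to test compound or vehicle. Viability runs: 1, 3 and 10 μM for 24 h and 48 h. IC50: a range of concentrations for 24 h. Proliferation read by CCK-8 per kit procedure. Mean ± SEM of n = 3; two-tailed unpaired t-test vs vehicle.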

[4] = test system: ERRα-regulated target genes (PGC-1α, PDK4, osteopontin, pS2); assay: Quantitative RT-PCR of ERRα-regulated target genes in MDA-MB-231 cells; assay type: cell-based, human; conditions: high-dose 3 μM, 24 h
Procedure, shortened: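 MDA-MB-231 cells exposed 24 h to 0.1% DMSO or test compound at 1 or 3 μM. Total RNA isolated with Trizol, reverse-transcribed, and analysed by real-time PCR for PGC-1α, PDK4, osteopontin (SPP1) and pS2 (TFF1) mRNA. Mean ± SEM of n = 3; two-tailed unpaired t-test vs vehicle.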

MDA-MB-231 [5] = assay: Transwell invasion assay; assay type: cell-based, human; conditions: 24 h
[6] = test system: MDA-MB-231 xenograft tumour; assay: Breast cancer xenografts in nude mice; assay type: in vivo, BALB/c nude mice; conditions: 30 mg/kg every other day, intraperitoneally, 30 days
Procedure, shortened: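 6-week-old BALB/c nude mice were implanted subcutaneously with 2 × 10^6 MDA-MB-231 cells each. Dosing began once tumours averaged >100 mm3: i.p. 30 mg/kg every other day for 30 days in 0.9% saline with 0.5% 2-phenylethanol and 1.5% Tween 80, vehicle-only controls. Tumours measured every 5 days, V = length × width² × 0.5; body weight every 10 days. n = 6, mean ± SEM, two-tailed unpaired t-test vs vehicle.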

MCF-7 [7] = assay: Transwell invasion assay; assay type: cell-based, human; conditions: MCF-7, high-dose (3 μM), 24 h
[8] = test system: MCF-7 and MDA-MB-231 cells; assay: Transwell migration assay; assay type: cell-based, human; conditions: 24 h
MDA-MB-231 [9] = assay: Colony formation assay, MDA-MB-231; assay type: cell-based, human
Procedure, shortened: as §1

MCF-7 [10] = assay: CCK-8 cell viability assay, MCF-7; assay type: cell-based, human; conditions: for suppression of cell proliferation: MCF-7, 10 μM, CCK-8
Procedure, shortened: as §2

MDA-MB-231 [11] = assay: CCK-8 cell viability assay, MDA-MB-231; assay type: cell-based, human; conditions: for suppression of cell proliferation: MDA-MB-231, 10 μM, CCK-8
Procedure, shortened: as §2

IC50 (ERRα): 1610 nM
Structure (SMILES): Nc1ccc(S(=O)(=O)Nc2ccccc2Oc2ccc(Cl)cc2)cc1 [compound 13, 4-Amino-N-(2–(4-chlorophenoxy)phenyl)benzenesulfonamide]

IC50 (ERRα): > 10000 nM
IC50, inhibition of ERRα transcriptional activity (ERRα; reporter gene assay, HEK 293 T cells, 48 h): inactive
Structure (SMILES): COc1ccc(Oc2ccccc2NS(=O)(=O)c2ccc(N)cc2)cc1 [compound 12, 4-Amino-N-(2–(4-methoxyphenoxy)phenyl)benzenesulfonamide]

IC50 (ERRα): 1880 nM
Structure (SMILES): Cc1ccc(Oc2ccccc2NS(=O)(=O)c2ccc(N)cc2)cc1 [compound 14, 4-Amino-N-(2-(p-tolyloxy)phenyl)benzenesulfonamide]

The next lines start with the compound.

Structure (SMILES): Cc1ccc(Oc2ccccc2NS(=O)(=O)c2ccc([N+](=O)[O-])cc2)cc1 [compound 10, 4-Nitro-N-(2-(p-tolyloxy)phenyl)benzenesulfonamide]
IC50 (ERRα): 1230 nM
inhibiting activity relative to compound 14 (ERRα; ratio of IC50 values, compound 10 vs compound 14): 1.5 times

Structure (SMILES): O=[N+]([O-])c1ccc(S(=O)(=O)Nc2ccccc2Oc2ccccc2)cc1 [compound 8, 4-Nitro-N-(2-phenoxyphenyl)benzenesulfonamide]
IC50 (ERRα): 1760 nM

Structure (SMILES): COc1ccc(Oc2ccccc2NS(=O)(=O)c2ccc([N+](=O)[O-])cc2)cc1 [compound 11, N-(2–(4-methoxyphenoxy)phenyl)-4-nitrobenzenesulfonamide]
IC50 (ERRα LBD): 681 nM
reduction of the number of colonies (MCF-7 [1]): 47.5%
influence on weight of mice and overt toxicity [2]: no notably compound-related influences on the weight of mice or any other symptoms of overt toxicity
effect of ERRα knock-down on compound-induced anti-proliferation [3]: knock-down of ERRα reduced compound 11 induced anti-proliferation
suppression of cell proliferation (HCC-1937; 24 h): 31.0%
suppression of cell proliferation (HCC-1937; 48 h): 38.0%
IC50 (HCC-1937; Homo sapiens, HCC1937, 24 h, read-out: IC50, cell proliferation): 14700 nM
PGC-1α, PDK4, osteopontin and pS2 mRNA expression [4]: notably reduced
effect on cell invasion (MDA-MB-231 [5]; MB-231 cells, low-dose (1 μM)): weak effect
reduction in cell invasion (MDA-MB-231 [5]; MDA-MB-231, high-dose (3 μM)): 50.9%
tumour growth inhibition ([6]; MDA-MB-231 xenograft): 23.58%
tumour volume at the end of the experiment ([6]; control 1508 mm^3): 1152 mm^3
reduction in cell invasion (MCF-7 [7]): 31.5%
inhibition of breast cancer cells migration ([8]; 1 μM): moderate inhibition
inhibition of breast cancer cells migration ([8]; high-dose 3 μM): much more potently inhibitory effect
reduction of the number of colonies (MDA-MB-231 [9]; MDA-MB-231, high-dose 1 μM): 70.3%
number of colonies (MDA-MB-231 [9]; MDA-MB-231, low-dose 0.3 μM): decreased significantly
IC50 (ERRα): 800 nM
fold more active than compound 10 (ERRα; ratio of IC50 values, compound 11 vs compound 10): 1.5 fold
IC50 (MCF-7 [10]; Homo sapiens, MCF7, 24 h, read-out: IC50, cell proliferation): 15400 nM
suppression of cell proliferation (MCF-7 [10]; 24 h): 23.5%
suppression of cell proliferation (MCF-7 [10]; 48 h): 37.4%
IC50 (MDA-MB-231 [11]; Homo sapiens, MDA-MB-231, 24 h, read-out: IC50, cell proliferation): 9150 nM
suppression of cell proliferation (MDA-MB-231 [11]; 24 h): 38.9%
suppression of cell proliferation (MDA-MB-231 [11]; 48 h): 44.3%

Structure (SMILES): O=[N+]([O-])c1ccc(S(=O)(=O)Nc2ccccc2Oc2ccc(Cl)cc2)cc1 [compound 9, N-(2–(4-chlorophenoxy)phenyl)-4-nitrobenzenesulfonamide]
IC50 (ERRα): 2020 nM

Reference: article PMC8667933 (Journal of Enzyme Inhibition and Medicinal Chemistry, 2021)
